In the EternaBench riboswitch data:

Tested on: MS2 coat protein
Assay: apparent Kd, MS2 coat protein; higher = weaker binding; RNA-MaP array; FMN 200 µM where present
Summary of the method: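 Each design was made on Illumina sequencing-chip clusters by stalled E. coli RNA polymerase and titrated with SNAP-549-labelled MS2 coat protein from 0.7 or 1.5 nM, doubling to 3 µM, in the absence and then the presence of constant ligand. The buffer was 100 mM Tris-HCl pH 7.5, 80 mM KCl, 4 mM MgCl2, BSA, DTT, yeast tRNA and Tween-20. The apparent Kd is the median of filtered per-cluster fits of binding curves, with green signal normalised to red-channel RNA signal and control-cluster median Fmax.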

[1] = designed as: OFF switch for flavin mononucleotide, no ligand
[2] = ligand present: flavin mononucleotide, designed as: OFF switch for flavin mononucleotide
[3] = designed as: ON switch for flavin mononucleotide, no ligand
[4] = ligand present: flavin mononucleotide, designed as: ON switch for flavin mononucleotide

Sequence | apparent Kd [1] [nM] | apparent Kd [2] [nM] | apparent Kd [3] [nM] | apparent Kd [4] [nM]
CAGGGAACAGGAUAUACAUGAGGAUCACCCAUGUGUUCCAGCUAGGAAACUAGCAAAUGUAGAAGGGUUCCCUG | 174 | 922 | – | –
CAGGUAGACUGAGGAUAUACAUGACUUAGUCUAUCUAGGUCAUUAACCACAUGAGGAUCACCCAUGUAGAAGGCAGUCUGCCUG | 16.3 | 19.6 | – | –
CAGGUAGACUGAGGAUAUACAUUAAACAGCUAGUCUAUCUAGCUGGUCACAUGAGGAUCACCCAUGUAGAAGGCAGUCUGCCUG | 24.6 | 65.4 | – | –
CAGGUCUGAGGAUAUCCAUCUUCCUACAUGAGGAUCACCCAUGUUUCCCUCUGGGUUUUCGGAGAAGGCAGUUUUU | 263 | 226 | – | –
CAGUACUGAGGAUAUACAUGAGGAUCACCCAUGUCCCAAAAGUAGGAUACUACUAUUAGUAGAAGGCAGUACUG | 37.4 | 323 | – | –
CAGUAUUGAGGAUAUACAUGAGGAUCACCCAUGUGUUCCAGCUAGGAAACUAGCAAAAGUAGAAGGCAGUACUG | 21.6 | 186 | – | –
CAGUCUACAGGAUAUACAUGAGGAUCACCCAUGUGUAUCAACCUUCUGUGAUCCUCAUGUAGAAGGGUAGACUG | 13.5 | 10.9 | – | –
CAGUCUACAGGAUAUACAUGAGGAUCACCCAUGUUUAUCAACCUUCAGUAAUCCACAUGUAGAAGGGUAGACUG | 19.7 | 21.4 | – | –
CAGUCUACAGGAUAUACAUGAGGAUCACCCAUGUUUAUCAACUUUCAGUAAUCCAUAUGUAGAAGGGUAGACUG | 23.9 | 79.1 | – | –
CAUAUAGUUUGAGGAUAUUCAUGCACUGUAUACGGAGAAGGCAAACUAUCAUGUGGACAUGAGGAUCACCCAUGUAGUGACCAG | – | – | 54.2 | 41
CAUCCGGCAGGAUAUACAUGAGGAUCACCCAUGUCAGAAAGCAAAUUGUGCGACUCAGGUAGAAGGGUUGGACU | 28.9 | 34.2 | – | –
CAUGUCCUCACAGGAUAUGCACCACUUUGUGGUGCAGAAGGGUGGAAACAUGAGGAUCACCCAUGUGGACAUGAUAUAUUUAAG | – | – | 142 | 24.8
CAUUAACAUGAGGAUCACCCAUGUGAGGAUAUGAUAUUACUUGGACAGCUGUGGUCAAUCAGAAGGCACAUCUU | 27.8 | 32.9 | – | –
CAUUAAUUCAUUAUAGUUAUUAUACAGGAUAUGUUACAUGAGGAUCACCCAUGUAUUCUUGGUAAACAGAAGGGUAUUUCUAGU | 7.48 | 8.5 | – | –
CAUUUACAUGAGGAUCACCCAUGUUCUGGCGGGUCAGGAUAUAGAUCGGAUGCGUUCUGUCUAGAAGGGACAUGUU | – | – | 72 | 35.6
CCAAGUUCGUAGGAUAUAGAUGCCUUAGGGCAAUUAGAAGGAUGGACAUGAGGAUCACCCAUGUCGGAUUCUGU | – | 18 | – | –
CCAAUGUAAGGAUAUGACAAUGGUAUCUUCGGAUACCAUUGUCAGAAGGUACAUGAGGAUCACCCAUGUACAAA | 14.3 | 16.6 | – | –
CCAGGCGUAUAGGAUAUACGUGUCGAGUUCGCUGUAGAAGGAUACACAUGAGGAUCACCCAUGUUUGCCAGUGG | 24.5 | 21.2 | – | –
CCAUAUAACUGAGGAUAUACUCACCACUAACAUGUAGAAGGCAGACAUGAGGAUCACCCAUGUGAUUUCUCAAUAUUAUACAUC | 901 | 658 | – | –
CCAUGGAAUGUAGGAUAUGACUGACAAAGUCAGUUAGAAGGACAUGAGGAUCACCCAUGUAGGAAACAACCACAUAAACCAUGG | 7.62 | 6.97 | – | –
CCAUGGCUGUAAGGAUAUCUCUGACAAAGUCAGAGAGAAGGUACAUGAGGAUCACCCAUGUGAGGAAAACCACAUUUGCCAUGG | 9.46 | 15.7 | – | –

Sequence | apparent Kd [1] [nM] | apparent Kd [2] [nM] | apparent Kd [3] [nM] | apparent Kd [4] [nM]
CCAUGUCUAUGAGGAUAUCCGAAUUAGCGUUUGACAACGAUGAGUUCUCCAGGAGAAGGCAUGGACAUGAGGAUCACCCAUGUA | 29.6 | 75.5 | – | –
CCCACGAAAGUCGAACGAUGUAGCAGAAGGACAUGAGGAUCACCCAUGUCAGCUGUAACAGCCAUGUAGGAUAUGCUACAUCCC | 5.24 | 6.88 | – | –
CCCAGAGAUGAGAAGGGACACGGGUGCUUUCUGACAUGAGGAUCACCCAUGUCAGGAUAUCAGCAUGGCGUCGGGAUGCCCGAC | 7.24 | 5.8 | – | –
CCCGGCGUGACGCUACACCGAGAGCAGGAUAUUCCGCCGUGAUCUACAUGAGGAUCACCCAUGUGGAAGAAGGGCUACACAAAA | 8.94 | 37.5 | – | –
CCCUCACAUGAGGAUCACCCAUGUUAGGAUAUCUACCAGGAGCUUUGAAUUGCCCAACGGAGAAGGAACGUGCA | 16.9 | 17.4 | – | –
CCCUGAGAUUGGUUAAUUGGCUGAUAGGAUAUCCUCGGACAUGAGGAUCACCCAUGUUAACUAUUGGAGAAGGGUCAGCGAAAG | – | – | 607 | 90.2
CCCUUUAGAAAAGGGACAUGAGGAUCACCCAUGUAGGCUGCACAGGAUAUCGAUCGGAGGCGGUACGAGAAGGGUGAUGUCAUU | – | – | 58.3 | 72.1
CCGAAUAUGCAGGAUAUCGUAUCGGAGACGAUACGAGAAGGGCAAACAUGAGGAUCACCCAUGUUCCUUAACGG | 19.1 | 22.5 | – | –
CCGAGGCAAAUAAAACAUGAGGAUCACCCAUGUGAGUCUCAUGAGGAUAUGCAGGUCAAAGACUUGCAGAAGGCAUGGCUUCGG | – | – | 1190 | 146
CCGAGUGGCGUACAGGAUAUGUUGCGUGGAACAUGAGGAUCACCCAUGUAUUUGCUCCUGCAUACGCAGAAGGGUGCGUCCUGGG | – | – | 52.9 | 17.4
CCGAUGAUAGGACAGGAUAUGACUGUCGUCACAUGAGGAUCACCCAUGUCCCGGCAAUGCCACCGUUAGAAGGGUCCCAUCUCGG | – | – | 19.1 | 16.3
CCGAUGAUAGGACAGGAUAUGACUGUCGUCACAUGAGGAUCACCCAUGUCCCGGCAAUGCCACCGUUAGAAGGGUCCUAUCUCGG | – | – | 13.1 | 13
CCGAUUAGCACAGGAUAUGGGAACUCGUAAUUCCCAGAAGGGUGAGCCAAUACAUGAGGAUCACCCAUGUGCGGUAGGUCGGGA | – | – | 40.5 | 51
CCGCCAUAAGUCAGGAUAUUCUUUAAGUUGUUGGAGAAGAAGGGACAUGAGGAUCACCCAUGUAAUAGGCCUCA | 842 | 598 | – | –
CCGCUGUGAGGAUAUUAGUAGUAGUCAGAAUAGACUAUUACUGAGAAGGCACAUGAGGAUCACCCAUGUGGCGG | 22.4 | 31.7 | – | –
CCGGAAACGGGUAGCCUGACAUGAGGAUCACCCAUGUGAUCAGAGGAUAUGGAUCCUAAUUGGAUCCAGAAGGCUGUUGGCUAC | – | – | 73.4 | 27.5
CCGGAAGUACAGGAUAUAGGAGUCGAUAGACUCCUAGAAGGGUAUACAUGAGGAUCACCCAUGUGUCCUACCGG | 29.6 | 33.4 | – | –
CCGGCUGCUGUGAGGAUAUGCCUGUGGGUGCGCGGGCAGAAGGCACAUGAGGAUCACCCAUGUCCUGCGGUCCC | 25.7 | 50.6 | – | –
CCGGCUUACUAGGAUAUAGGAGUCGAUAGACACCUAGAAGGAGUAACAUGAGGAUCACCCAUGUGUCCUACCGG | 22.1 | 86 | – | –
CCGGCUUAGGAGGAUAUGGGAGUCGAUAGACACCCAGAAGGCCUAACAUGAGGAUCACCCAUGUGUCCUACCGG | 23.4 | 109 | – | –
CCGGGACAUGAGGAUCACCCAUGUUUCGUUUGUAGUAAAACACAGGAUAUGAUGAAACAGGUUUCUCAGAAGGGUGUUCCGAAA | – | – | 81.3 | 55.3
